In ChEMBL document CHEMBL1157537 (J Med Chem, 2008):
Calls of active or inactive are those of the source. The calls are words filed in the database; no cut-off is given here.

Columns and labels:
[1] = organism: Rattus norvegicus; test: Progestational activity in estrone-treated ovariectomized rat assessed as effect on uterine epithelial cell height; format: functional, organism-based
Summary of the method: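 Ovariectomized rats were treated with estrone, alone or combined with test progestin, and compared with vehicle and estrone-only groups. Endpoints were uterine epithelial cell height, vaginal epithelial thickness and mammary alveolar bud proliferation.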

[2] = target: T1, Progesterone receptor (Homo sapiens) (UniProt P06401); test: Agonist activity at human progesterone receptor relative to progesterone; format: functional
T1 sequence (whole entry): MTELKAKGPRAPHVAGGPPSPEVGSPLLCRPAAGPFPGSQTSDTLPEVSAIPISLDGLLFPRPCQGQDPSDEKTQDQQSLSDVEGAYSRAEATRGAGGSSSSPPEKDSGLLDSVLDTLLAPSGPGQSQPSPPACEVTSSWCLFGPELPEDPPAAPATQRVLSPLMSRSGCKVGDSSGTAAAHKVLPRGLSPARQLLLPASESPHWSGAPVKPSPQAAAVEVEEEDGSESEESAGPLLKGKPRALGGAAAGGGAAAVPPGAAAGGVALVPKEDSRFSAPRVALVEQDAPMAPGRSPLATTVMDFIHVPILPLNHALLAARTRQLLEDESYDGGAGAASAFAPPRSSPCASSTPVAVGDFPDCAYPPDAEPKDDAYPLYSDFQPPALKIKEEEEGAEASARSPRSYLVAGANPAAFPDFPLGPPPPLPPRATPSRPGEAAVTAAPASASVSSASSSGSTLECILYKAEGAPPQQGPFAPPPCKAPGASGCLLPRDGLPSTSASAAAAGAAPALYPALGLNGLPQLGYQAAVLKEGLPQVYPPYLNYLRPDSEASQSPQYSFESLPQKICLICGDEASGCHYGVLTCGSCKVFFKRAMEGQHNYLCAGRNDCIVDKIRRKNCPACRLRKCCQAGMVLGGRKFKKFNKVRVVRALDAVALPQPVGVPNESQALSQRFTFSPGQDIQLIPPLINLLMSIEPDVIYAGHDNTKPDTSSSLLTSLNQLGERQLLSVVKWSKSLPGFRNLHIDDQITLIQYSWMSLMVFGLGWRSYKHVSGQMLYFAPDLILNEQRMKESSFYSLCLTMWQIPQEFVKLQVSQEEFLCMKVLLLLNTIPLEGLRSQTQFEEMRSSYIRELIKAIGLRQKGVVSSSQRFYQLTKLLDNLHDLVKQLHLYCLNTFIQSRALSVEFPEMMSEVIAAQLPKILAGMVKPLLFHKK

[3] = target: T2, Mineralocorticoid receptor (Homo sapiens) (UniProt P08235); test: Agonist activity at human mineralocorticoid receptor relative to aldosterone; format: functional
T2 sequence (whole entry): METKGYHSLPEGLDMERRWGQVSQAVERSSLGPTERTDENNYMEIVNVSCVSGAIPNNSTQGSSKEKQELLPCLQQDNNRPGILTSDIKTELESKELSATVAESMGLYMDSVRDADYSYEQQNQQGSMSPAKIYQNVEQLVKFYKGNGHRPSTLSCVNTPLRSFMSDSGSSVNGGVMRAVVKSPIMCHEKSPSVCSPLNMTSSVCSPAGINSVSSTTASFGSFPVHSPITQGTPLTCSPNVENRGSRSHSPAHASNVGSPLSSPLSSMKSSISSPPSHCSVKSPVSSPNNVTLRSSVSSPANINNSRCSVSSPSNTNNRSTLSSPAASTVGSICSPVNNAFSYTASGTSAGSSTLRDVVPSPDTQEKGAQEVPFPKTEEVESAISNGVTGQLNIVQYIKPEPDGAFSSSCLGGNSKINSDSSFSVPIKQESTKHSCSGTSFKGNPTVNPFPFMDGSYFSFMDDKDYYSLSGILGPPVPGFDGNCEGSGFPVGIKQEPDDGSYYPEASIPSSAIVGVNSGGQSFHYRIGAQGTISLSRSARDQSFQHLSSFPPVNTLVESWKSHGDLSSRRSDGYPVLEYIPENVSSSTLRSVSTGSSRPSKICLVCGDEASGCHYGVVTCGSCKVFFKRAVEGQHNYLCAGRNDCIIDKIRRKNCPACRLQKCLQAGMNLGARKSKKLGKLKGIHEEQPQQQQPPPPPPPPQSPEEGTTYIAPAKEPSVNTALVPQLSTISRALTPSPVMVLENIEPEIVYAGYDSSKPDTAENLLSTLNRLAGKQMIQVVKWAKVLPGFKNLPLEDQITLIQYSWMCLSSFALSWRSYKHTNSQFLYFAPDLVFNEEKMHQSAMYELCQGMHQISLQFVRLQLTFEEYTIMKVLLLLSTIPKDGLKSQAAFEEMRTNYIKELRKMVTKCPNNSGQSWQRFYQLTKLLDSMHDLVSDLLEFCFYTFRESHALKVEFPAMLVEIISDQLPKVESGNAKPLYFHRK

[4] = system: Oryctolagus cuniculus; test: Progestational activity in New Zealand white rabbit uterine epithelium at 0.10 mg/kg, po after 3 days by Clauberg-McPhail assay; format: functional, organism-based; set-up: dose 0.1 mg/kg

Efficacy [2]: 145%
Efficacy [3]: 8%
Structure (SMILES): CC1=C[C@@H]([C@@H]2Oc3c(F)cc(F)cc3-c3ccc4c(c32)C(C)=CC(C)(C)N4)CCC1 (stereo in doubt; (-)-5c)
Activity [1]: Active
Activity [4]: Active
